The source of these data is ChEMBL document CHEMBL1143255, “Standard protecting groups create potent and selective kappa opioids: salvinorin B alkoxymethyl ethers” (Bioorg Med Chem, 2008).

By Ki is commonly meant a measure of affinity in units of concentration, obtained from inhibition or displacement. High values mean a looser hold on the target, low ones a stronger hold on the target. As a reminder, the EC50 is the midpoint of the concentration-response curve. A word on the Emax: it is the size of the effect at its maximum, as opposed to the concentration needed.

The structures appear in SMILES notation.

The target in experiment [1] is T1, Kappa-type opioid receptor (Homo sapiens, UniProt P41145). Briefly: Displacement of [3H]diprenorphine from human kappa opioid receptor expressed in CHO cells. Format: cell-based. In short, it runs like this: (§1)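 Competitive inhibition of [3H]diprenorphine binding to membranes from CHO cells stably transfected with human κ, rat μ or mouse δ receptor; testing blinded to compound identity and molecular mass; mean of three independent experiments in duplicate.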

The next experiment deals with Mu-type opioid receptor (Rattus norvegicus, UniProt P33535). Description: Displacement of [3H]diprenorphine from rat mu opioid receptor expressed in CHO cells. Format: cell-based. In a few lines: as §1
Experiment [2] addresses Delta-type opioid receptor (Mus musculus, UniProt P32300). Briefly: Displacement of [3H]diprenorphine from mouse delta opioid receptor expressed in CHO cells. Type of experiment: cell-based. In a few lines: as §1
Background: Loss of bound radioactivity is the signal in a displacement assay; it reports binding, not function.

Experiment [3] concerns the target T1, Kappa-type opioid receptor. Briefly: Agonist activity at human kappa opioid receptor expressed in CHO cells assessed as stimulation of [35S]GTPgammaS binding. Format: functional, cell-based. In a few lines:
(§2)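 Potency and efficacy from [35S]GTPγS binding to membranes of CHO cells stably expressing human κ receptor; testing blinded to compound identity and molecular mass.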

For experiment [4], the target named is T1, Kappa-type opioid receptor. Briefly: Agonist activity at human kappa opioid receptor expressed in CHO cells assessed as stimulation of [35S]GTPgammaS binding relative to U50488H. Format: functional, cell-based. In a few lines:
as §2

Experiment [5] in a line: Selectivity for human kappa opioid receptor over rat mu opioid receptor.
Experiment [6] is described as follows: Selectivity for human kappa opioid receptor over mouse delta opioid receptor.

Sequence of Delta-type opioid receptor (P32300 whole entry): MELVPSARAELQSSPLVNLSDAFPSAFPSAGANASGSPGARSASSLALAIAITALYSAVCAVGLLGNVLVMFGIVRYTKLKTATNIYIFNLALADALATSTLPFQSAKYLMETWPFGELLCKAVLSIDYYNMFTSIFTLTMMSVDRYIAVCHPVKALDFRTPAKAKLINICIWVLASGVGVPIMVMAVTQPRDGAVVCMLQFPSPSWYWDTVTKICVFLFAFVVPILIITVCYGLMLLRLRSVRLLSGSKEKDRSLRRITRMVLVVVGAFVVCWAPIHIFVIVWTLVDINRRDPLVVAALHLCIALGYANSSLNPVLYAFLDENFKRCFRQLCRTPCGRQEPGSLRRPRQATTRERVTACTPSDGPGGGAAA
Sequence of Mu-type opioid receptor (P33535 whole entry): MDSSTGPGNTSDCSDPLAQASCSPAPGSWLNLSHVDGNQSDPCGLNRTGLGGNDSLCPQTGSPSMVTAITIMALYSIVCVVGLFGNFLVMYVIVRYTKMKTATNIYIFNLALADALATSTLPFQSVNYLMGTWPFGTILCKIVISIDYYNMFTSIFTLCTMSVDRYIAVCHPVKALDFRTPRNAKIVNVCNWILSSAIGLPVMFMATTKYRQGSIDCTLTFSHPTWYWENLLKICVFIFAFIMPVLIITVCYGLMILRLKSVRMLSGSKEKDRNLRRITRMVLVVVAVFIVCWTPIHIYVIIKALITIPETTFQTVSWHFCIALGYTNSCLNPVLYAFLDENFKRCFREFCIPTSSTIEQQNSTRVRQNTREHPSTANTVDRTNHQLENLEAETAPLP
T1 sequence (P41145 whole entry): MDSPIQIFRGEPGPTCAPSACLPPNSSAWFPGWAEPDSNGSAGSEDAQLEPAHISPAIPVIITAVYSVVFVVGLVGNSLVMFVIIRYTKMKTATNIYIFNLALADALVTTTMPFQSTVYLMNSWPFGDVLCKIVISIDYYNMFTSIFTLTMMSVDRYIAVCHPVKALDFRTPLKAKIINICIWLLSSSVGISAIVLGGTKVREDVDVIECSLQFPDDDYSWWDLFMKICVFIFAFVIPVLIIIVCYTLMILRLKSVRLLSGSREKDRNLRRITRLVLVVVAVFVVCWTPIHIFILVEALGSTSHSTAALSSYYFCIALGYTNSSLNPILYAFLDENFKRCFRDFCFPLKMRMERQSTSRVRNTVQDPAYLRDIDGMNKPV

For `CCCOCO[C@H]1C[C@@H](C(=O)OC)[C@]2(C)CC[C@H]3C(=O)O[C@H](c4ccoc4)C[C@]3(C)[C@H]2C1=O` [SALVINORIN B PROPOXYMETHYL ETHER], the Ki in experiment [1] is 2.2 nM; at Mu-type opioid receptor it was above 1000 nM; in experiment [2] it was above 1000 nM. Besides, the EC50 in experiment [3] was 5.2 nM. The Emax in experiment [4] amounted to 81%.
In the case of `COC(=O)[C@@H]1C[C@H](OC2CCCCO2)C(=O)[C@H]2[C@@]1(C)CC[C@H]1C(=O)O[C@H](c3ccoc3)C[C@]21C` (some centres undefined), the Ki is 4 nM in experiment [1], above 1000 nM at Mu-type opioid receptor and above 1000 nM in experiment [2]. Besides, the EC50 in experiment [3] came to 2.8 nM. Also, the Emax in experiment [4] is 81%.
Turning to `CCO[C@H]1C[C@@H](C(=O)OC)[C@]2(C)CC[C@H]3C(=O)O[C@H](c4ccoc4)C[C@]3(C)[C@H]2C1=O` [DEOXY SALVINORIN A], in experiment [3], the EC50 was found to be 18 nM.
Take `CCOC(C)O[C@H]1C[C@@H](C(=O)OC)[C@]2(C)CC[C@H]3C(=O)O[C@H](c4ccoc4)C[C@]3(C)[C@H]2C1=O` (some centres undefined) [listing 1 of 3 here]: the Emax in experiment [4] was 81%.
For `COC(=O)[C@@H]1C[C@H](OCOC(C)(C)C)C(=O)[C@H]2[C@@]1(C)CC[C@H]1C(=O)O[C@H](c3ccoc3)C[C@]21C`, the results for the Ki (in experiment [1]; at Mu-type opioid receptor; in experiment [2]) were 35 nM, above 1000 nM and above 1000 nM, respectively. In addition, in experiment [3], the EC50 worked out at 108 nM. Moreover, in experiment [4], the Emax came out at 81%.
Regarding `COCCOCO[C@H]1C[C@@H](C(=O)OC)[C@]2(C)CC[C@H]3C(=O)O[C@H](c4ccoc4)C[C@]3(C)[C@H]2C1=O`, the Ki is 141 nM in experiment [1], above 1000 nM on Mu-type opioid receptor and above 1000 nM in experiment [2]. In addition, in experiment [3], the EC50 came out at 320 nM. For the same compound, the Emax in experiment [4] amounted to 81%.
With `CCCCOCO[C@H]1C[C@@H](C(=O)OC)[C@]2(C)CC[C@H]3C(=O)O[C@H](c4ccoc4)C[C@]3(C)[C@H]2C1=O` [SALVINORIN B BUTOXYMETHYL ETHER], the results for the Ki (in experiment [1]; at Mu-type opioid receptor; in experiment [2]) were 5.3 nM, above 1000 nM and above 1000 nM, respectively. Further, in experiment [3], the EC50 is 20 nM. Moreover, the Emax in experiment [4] was 81%.
In the case of `COC(=O)[C@@H]1C[C@H](OCOC(C)C)C(=O)[C@H]2[C@@]1(C)CC[C@H]1C(=O)O[C@H](c3ccoc3)C[C@]21C` [SALVINORIN B ISOPROPOXYMETHYL ETHER], the Ki in experiment [1] was 1.6 nM; on Mu-type opioid receptor it was above 1000 nM; in experiment [2], above 1000 nM. For the same compound, in experiment [3], the EC50 was determined as 4.2 nM. Also, in experiment [4], the Emax worked out at 81%.
As for `CCOCO[C@H]1C[C@@H](C(=O)OC)[C@]2(C)CC[C@H]3C(=O)O[C@H](c4ccoc4)C[C@]3(C)[C@H]2C1=O` [SALVINORIN B ETHOXYMETHYL ETHER], the Ki was 0.32 nM in experiment [1], above 1000 nM on Mu-type opioid receptor and above 1000 nM in experiment [2]. The EC50 in experiment [3] was 0.14 nM. Moreover, the Emax in experiment [4] came to 81%. Besides, the Selectivity ratio in experiment [5] and in experiment [6] was above 3000 each time.
In the case of `COC(=O)[C@@H]1C[C@H](OCOCCF)C(=O)[C@H]2[C@@]1(C)CC[C@H]1C(=O)O[C@H](c3ccoc3)C[C@]21C`, the figures for the Ki (in experiment [1]; at Mu-type opioid receptor; in experiment [2]) were 1.9 nM, above 1000 nM and above 1000 nM, respectively. In addition, the EC50 in experiment [3] worked out at 3.8 nM. Besides, in experiment [4], the Emax was found to be 81%. Moreover, the Selectivity ratio in experiment [5] is above 500.
As for `COC(=O)[C@@H]1C[C@H](OCOCC[Si](C)(C)C)C(=O)[C@H]2[C@@]1(C)CC[C@H]1C(=O)O[C@H](c3ccoc3)C[C@]21C`, the Ki (in experiment [1]; at Mu-type opioid receptor; in experiment [2]) was above 1000 nM throughout. Besides, the EC50 in experiment [3] was 1660 nM. Also, in experiment [4], the Emax came out at 81%.
For `COC(=O)[C@@H]1C[C@H](OCOCC(F)(F)F)C(=O)[C@H]2[C@@]1(C)CC[C@H]1C(=O)O[C@H](c3ccoc3)C[C@]21C`, the Ki was 31 nM in experiment [1], above 1000 nM at Mu-type opioid receptor and above 1000 nM in experiment [2]. The EC50 in experiment [3] is 75 nM. Besides, the Emax in experiment [4] is 81%.
Take `CCOC(C)O[C@H]1C[C@@H](C(=O)OC)[C@]2(C)CC[C@H]3C(=O)O[C@H](c4ccoc4)C[C@]3(C)[C@H]2C1=O` (some centres undefined) [listing 2 of 3 here]: the Ki (on Mu-type opioid receptor; in experiment [2]) was above 1000 nM throughout.
As to `COC(=O)[C@@H]1C[C@H](OCSC)C(=O)[C@H]2[C@@]1(C)CC[C@H]1C(=O)O[C@H](c3ccoc3)C[C@]21C` [SALVINORIN B METHYLTHIOMETHYL ETHER], the Ki in experiment [1] is 13 nM; on Mu-type opioid receptor it was above 1000 nM; in experiment [2] it was above 1000 nM. Also, the EC50 in experiment [3] was determined as 31 nM. In experiment [4], the Emax was determined as 81%.
As for `COC(=O)[C@@H]1C[C@H](OCOCc2ccccc2)C(=O)[C@H]2[C@@]1(C)CC[C@H]1C(=O)O[C@H](c3ccoc3)C[C@]21C` [SALVINORIN B BENZYLOXYMETHYL ETHER], the Ki in experiment [1] was 147 nM; on Mu-type opioid receptor, above 1000 nM; in experiment [2] it was above 1000 nM. Besides, the EC50 in experiment [3] was found to be 274 nM. Also, the Emax in experiment [4] worked out at 81%.
With `COC(=O)[C@@H]1C[C@H](OCF)C(=O)[C@H]2[C@@]1(C)CC[C@H]1C(=O)O[C@H](c3ccoc3)C[C@]21C` [SALVINORIN B FLUOROMETHYL ETHER], the values for the Ki (in experiment [1]; at Mu-type opioid receptor; in experiment [2]) were 50 nM, above 1000 nM and above 1000 nM, respectively. For the same compound, the EC50 in experiment [3] worked out at 26 nM. Besides, the Emax in experiment [4] turned out to be 81%.
For `COC(=O)[C@@H]1C[C@H](OC(C)(C)OC)C(=O)[C@H]2[C@@]1(C)CC[C@H]1C(=O)O[C@H](c3ccoc3)C[C@]21C`, the Ki is 72 nM in experiment [1], above 1000 nM on Mu-type opioid receptor and above 1000 nM in experiment [2]. Also, the EC50 in experiment [3] turned out to be 72 nM. Besides, in experiment [4], the Emax was found to be 81%.
In the case of `CCOC(C)O[C@H]1C[C@@H](C(=O)OC)[C@]2(C)CC[C@H]3C(=O)O[C@H](c4ccoc4)C[C@]3(C)[C@H]2C1=O` (some centres undefined) [listing 3 of 3 here], the Ki (on Mu-type opioid receptor (cho); in experiment [2] (cho)) was above 1000 nM in each case.
